Measured values published in ChEMBL document CHEMBL2176936, “Identification of a 4-(hydroxymethyl)diarylhydantoin as a selective androgen receptor modulator” (J Med Chem, 2012).

Assays:
Rattus norvegicus [1] = assay: Androgenic activity in ORX rat model assessed as weight of ventral prostate at 30 mg/kg/day, po administered for 4 days; assay type: functional, Prostate gland
Outline: (§1)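 Hershberger-type model in castrated immature male rats: left untreated one week after castration, then dosed four days (test compounds oral; testosterone propionate sc). Levator ani and ventral prostate weights normalised to body weight; activity % = (W/BW treated − W/BW ORX)/(W/BW sham − W/BW ORX) × 100. A50 = dose giving 50% activity on the tissue.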

Rattus norvegicus [2] = assay: Androgenic activity in ORX rat model assessed as weight of ventral prostate at 10 mg/kg/day, po administered for 4 days; assay type: functional, Prostate gland; outline: as §1
Rattus norvegicus [3] = assay: Anabolic activity in ORX rat model assessed as weight of levator ani muscle at 30 mg/kg/day, po administered for 4 days; assay type: functional; outline: as §1
[4] = Oral bioavailability in monkey; assay type: ADME, organism-based, Macaca mulatta; details: rhesus monkey, in vivo
[5] = Oral bioavailability in rat at 10 mg/kg and 3 mg/kg, iv; assay type: ADME, organism-based; details: in vivo
Outline: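 Absolute oral bioavailability in rats: single oral dose 10 mg/kg in EtOH/PEG400/H₂O (1/79/20, v/v/v) compared with single iv dose 3 mg/kg in DMSO/PEG400/H₂O (1/65/34, v/v/v).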

Rattus norvegicus [6] = assay: Anabolic activity in ORX rat model assessed as weight of levator ani muscle at 10 mg/kg/day, po administered for 4 days; assay type: functional; outline: as §1
[7] = Oral bioavailability in Sprague-Dawley rat at 10 mg/kg; assay type: ADME, organism-based; details: in vivo
Outline: (§2)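 Male Sprague-Dawley rats, single dose: iv 3 mg/kg in DMSO/PEG200/H₂O (1/79/20, v/v/v), or oral 10 mg/kg in EtOH/PEG200/H₂O (1/79/20, v/v/v). Two groups of three rats; N = 2 rats for one arm. CL, T1/2, Vdss, AUC(0−∞) and F derived.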

[8] = AUC (0 to infinity) in Sprague-Dawley rat at 10 mg/kg, po; assay type: ADME, organism-based; set-up: time infinity, dose 10 mg/kg, route oral; details: plasma
[9] = AUC (0 to infinity) in Sprague-Dawley rat at 3 mg/kg, iv; assay type: ADME, organism-based; set-up: dose 3 mg/kg, route intravenous, time infinity; details: plasma
[10] = Volume of distribution at steady state in Sprague-Dawley rat at 3 mg/kg, iv; assay type: ADME, organism-based; set-up: dose 3 mg/kg, route intravenous; details: in vivo, read-out: Vdss; outline: as §2
[11] = Half life in Sprague-Dawley rat at 10 mg/kg, po; assay type: ADME, organism-based; set-up: dose 10 mg/kg, route oral; details: in vivo; outline: as §2
[12] = Half life in Sprague-Dawley rat at 3 mg/kg, iv; assay type: ADME, organism-based; set-up: dose 3 mg/kg, route intravenous; details: in vivo; outline: as §2
[13] = Clearance in Sprague-Dawley rat at 3 mg/kg, iv; assay type: ADME, organism-based; set-up: dose 3 mg/kg, route intravenous; details: in vivo; outline: as §2
Rattus norvegicus [14] = assay: […] activity in ORX rat model assessed as increase in prostate weight at 10 mg/kg/day, po administered for 3 months relative to sham-treated control; assay type: functional, Prostate gland
Outline: (§3)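 Rats castrated at seven weeks of age, then given compound orally for three months in a prophylactic setting at 10 mg/kg/day. Levator ani and prostate weights normalised with sham-operated rats set to 100% and ORX rats set to 0%.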

Rattus norvegicus [15] = assay: Anabolic activity in ORX rat model assessed as increase in levator ani muscle weight at 10 mg/kg/day, po administered for 3 months relative to sham-treated control; assay type: functional; outline: as §3
Rattus norvegicus [16] = assay: […] activity in ORX rat model assessed as activity on ventral prostate at 30 mg/kg/day, po administered for 4 days; assay type: functional, Prostate gland; outline: as §1
Rattus norvegicus [17] = assay: Anabolic activity in ORX rat model assessed as dose required for 50% activity on levator ani muscle po administered for 4 days; assay type: functional; outline: as §1
Rattus norvegicus [18] = assay: Androgenic activity in ORX rat model assessed as dose required for 50% activity on ventral prostate po administered for 4 days; assay type: functional, Prostate gland; outline: as §1
Rattus norvegicus [19] = assay: Androgenic activity in ORX rat model assessed as weight of ventral prostate at 1 mg/kg/day, sc administered for 4 days; assay type: functional, Prostate gland; details: route subcutaneous; outline: as §1
Rattus norvegicus [20] = assay: Anabolic activity in ORX rat model assessed as weight of levator ani muscle at 1 mg/kg/day, sc administered for 4 days; assay type: functional; details: route subcutaneous; outline: as §1

Structure (SMILES) | Activity (Rattus norvegicus [2]) [%] | bioavailability [5] [%] | Activity (Rattus norvegicus [6]) [%] | also measured
CN1C(=O)N(c2ccc(C#N)c(C(F)(F)F)c2)C(=O)[C@@]1(C)c1ccc(O)cc1 | 12 | < 9 | – | Activity (Rattus norvegicus [1]): 26%; Activity (Rattus norvegicus [3]): 77%; bioavailability [4]: < 9%
CN1C(=O)N(c2ccc(C#N)c(C(F)(F)F)c2)C(=O)[C@]1(CO)c1ccccc1 | – | – | 101 | –
CN1C(=O)N(c2ccc(C#N)c(C(F)(F)F)c2)C(=O)C1(C)c1ccc(O)cc1 (racemic) | 8 | 1.5 | 68 | Activity (Rattus norvegicus [1]): 16%; Activity (Rattus norvegicus [3]): 89%
CN1C(=O)N(c2ccc(Cl)c(Cl)c2)C(=O)C1(CO)c1ccccc1 (racemic) | 23 | – | 96 | –
CCN1C(=O)N(c2ccc(C#N)c(C(F)(F)F)c2)C(=O)C1(CO)c1ccccc1 (racemic) | 59 | 76 | 112 | –
CC(C)N1C(=O)N(c2ccc(C#N)c(C(F)(F)F)c2)C(=O)C1(CO)c1ccccc1 (racemic) | 60 | – | 109 | –
C#CCN1C(=O)N(c2ccc(C#N)c(C(F)(F)F)c2)C(=O)C1(CO)c1ccccc1 (racemic) | 43 | – | 96 | –
CN1C(=O)N(c2ccc(C#N)c(C(F)(F)F)c2)C(=O)C1(C)c1ccc2[nH]ccc2c1 (racemic) | – | 19 | – | –
CN1C(=O)N(c2ccc(C#N)c(C(F)(F)F)c2)C(=O)C1(C)c1ccc2[nH]cnc2c1 (racemic) | – | 100 | – | –
CN1C(=O)N(c2ccc(C#N)c(C(F)(F)F)c2)C(=O)C1(CO)c1ccccc1 (racemic) | 13 | 63 | – | Activity (Rattus norvegicus [1]): 14%; Activity (Rattus norvegicus [3]): 96%
COc1ccc(C2(CO)C(=O)N(c3ccc(C#N)c(C(F)(F)F)c3)C(=O)N2C)cc1 (racemic) | – | 25 | – | Activity (Rattus norvegicus [1]): 95%; Activity (Rattus norvegicus [3]): 130%
CN1C(=O)N(c2ccc(C#N)c(C(F)(F)F)c2)C(=O)C1(CO)c1ccc(O)cc1 (racemic) | – | 15 | – | Activity (Rattus norvegicus [1]): 55%; Activity (Rattus norvegicus [3]): 82%
CN1C(=O)N(c2ccc(C#N)c(C(F)(F)F)c2)C(=O)C1(CO)c1ccccc1Cl (racemic) | 7 | – | 26 | –
CN1C(=O)N(c2ccc(C#N)c(C(F)(F)F)c2)C(=O)C1(CO)c1cccc(Cl)c1 (racemic) | 16 | – | 66 | –
CN1C(=O)N(c2ccc(C#N)c(C(F)(F)F)c2)C(=O)C1(CO)c1ccc(Cl)cc1 (racemic) | 0 | 99 | 35 | –
CN1C(=O)N(c2ccc(C#N)c(C(F)(F)F)c2)C(=O)C1(CO)c1ccc(F)cc1 (racemic) | – | 87 | – | –
CN1C(=O)N(c2ccc(C#N)c(C(F)(F)F)c2)C(=O)C1(CO)c1cccc(C#N)c1 (racemic) | 26 | – | 84 | –
CN1C(=O)N(c2ccc(C#N)c(C(F)(F)F)c2)C(=O)C1(CO)c1ccc(C#N)cc1 (racemic) | 11 | – | 12 | –
Cc1cccc(C2(CO)C(=O)N(c3ccc(C#N)c(C(F)(F)F)c3)C(=O)N2C)c1 (racemic) | 0 | – | 24 | –
CN1C(=O)N(c2ccc(C#N)c(C(F)(F)F)c2)C(=O)[C@@]1(CO)c1ccccc1 [GLPG0492] | 24 | 56 | 101 | bioavailability [7]: 56%; AUC(0-inf) [8]: 4680 ng·h/mL; AUC(0-inf) [9]: 2360 ng·h/mL; Vd [10]: 2.5 L/kg; half-life [11]: 2.2 h; half-life [12]: 1.5 h; clearance [13]: 21.7 mL/min/kg; Activity (Rattus norvegicus [14]): 25%; Activity (Rattus norvegicus [15]): 117%; %max (Rattus norvegicus [16]): 30%; Activity (Rattus norvegicus [17]): 0.75 mg/kg/day; Activity (Rattus norvegicus [1]): 26%; Activity (Rattus norvegicus [3]): 106%
CCC(=O)O[C@H]1CC[C@H]2[C@@H]3CCC4=CC(=O)CC[C@]4(C)[C@H]3CC[C@]12C [TESTOSTERONE PROPIONATE] | – | – | – | Activity (Rattus norvegicus [18]): 0.2 mg/kg/day; Activity (Rattus norvegicus [17]): 0.3 mg/kg/day; Activity (Rattus norvegicus [19]): 73%; Activity (Rattus norvegicus [20]): 99%
